From ChEMBL document CHEMBL1140159, “Gedunin, a novel hsp90 inhibitor: semisynthesis of derivatives and preliminary structure-activity relationships” (J Med Chem, 2008)

Assays:
[1] = system: MCF7; assay: Antiproliferative activity against human MCF7 cells after 72 hrs; format: functional, cell-based; conditions: MCF7, 72 h
Summary of the method: (§1)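 Cells were grown in a 1:1 Advanced DMEM/F12 mix with nonessential amino acids, 2 mM L-glutamine, penicillin/streptomycin and 10% FBS at 37 °C and 5% CO₂. They were seeded at 2000/well and left to attach overnight, then dosed over a concentration range (1% DMSO final) for 72 h. Viable cells were read by MTS/PMS, normalised to 1% DMSO controls (100%), and IC50 was taken from a nonlinear dose–response fit; three experiments, each in triplicate.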

[2] = system: SK-BR-3; assay: Antiproliferative activity against human SKBr3 cells after 72 hrs; format: functional, cell-based; conditions: SK-BR-3, 72 h; summary of the method: as §1

Row | Compound | IC50 [1] [µM] | IC50 [2] [µM]
1 | CC1(C)C(=O)C=C[C@]2(C)[C@H]3CC[C@@]4(C)[C@@H](c5ccoc5)OC(=O)[C@H]5O[C@]54[C@]3(C)[C@H](OCc3ccccc3)C[C@@H]12 | > 100 | > 100
2 | CC(=O)O[C@@H]1C[C@H]2C(C)(C)C(O)C=C[C@]2(C)[C@H]2CC[C@@]3(C)C(c4ccoc4)OC(O)[C@H]4O[C@]43[C@@]21C (single isomer, unassigned) | 47.7 | 82.4
3 | CC1(C)C(=O)C=C[C@]2(C)[C@H]3CC[C@@]4(C)[C@H](c5ccoc5)OC(=O)[C@H]5O[C@]54[C@]3(C)[C@H](O)C[C@@H]12 [DEACETYLGEDUNIN] | 29 | 21.1
4 | CC1(C)C(=O)[C@H]2O[C@H]2[C@]2(C)[C@H]3CC[C@@]4(C)C(c5ccoc5)OC(=O)[C@H]5O[C@]54[C@]3(C)[C@H](O)C[C@@H]12 (single isomer, unassigned) | > 100 | > 100
5 | CC(=O)O[C@@H]1C[C@H]2C(C)(C)C(O)CC[C@]2(C)[C@H]2CC[C@@]3(C)[C@@H](c4ccoc4)OC(O)[C@H]4O[C@]43[C@@]21C (some centres not stated) | > 100 | > 100
6 | CC(=O)O[C@@H]1C[C@H]2C(C)(C)C(=O)C3OC(C)(C)OC3[C@]2(C)[C@H]2CC[C@@]3(C)C(c4ccoc4)OC(=O)[C@H]4O[C@]43[C@@]21C (single isomer, unassigned) | > 100 | > 100
7 | CC1(C)C(=O)C=C[C@]2(C)[C@H]3CC[C@@]4(C)[C@@H](c5ccoc5)OC(=O)[C@H]5O[C@]54[C@]3(C)C(=O)C[C@@H]12 | 10.9 | 4.49
8 | CC(=O)O[C@@H]1C[C@H]2C(C)(C)C(=O)C(O)C(O)[C@]2(C)[C@H]2CC[C@@]3(C)[C@@H](c4ccoc4)OC(=O)[C@H]4O[C@]43[C@@]21C (some centres not stated) | > 100 | > 100

Results, then the compound that gave them:

Row | IC50 [1] [µM] | IC50 [2] [µM] | Compound
9 | > 100 | > 100 | CO/N=C1\C=C[C@]2(C)[C@H]3CC[C@@]4(C)[C@@H](c5ccoc5)OC(=O)[C@H]5O[C@]54[C@]3(C)[C@H](OC(C)=O)C[C@H]2C1(C)C
10 | > 100 | > 100 | CCC(=O)O[C@@H]1C[C@H]2C(C)(C)C(=O)C=C[C@]2(C)[C@H]2CC[C@@]3(C)[C@@H](c4ccoc4)OC(=O)[C@H]4O[C@]43[C@@]21C
11 | > 100 | > 100 | CCO/N=C1\C=C[C@]2(C)[C@H]3CC[C@@]4(C)[C@@H](c5ccoc5)OC(=O)[C@H]5O[C@]54[C@]3(C)[C@H](OC(C)=O)C[C@H]2C1(C)C
12 | 37.3 | 18.1 | CCCO[C@@H]1C[C@H]2C(C)(C)C(=O)C=C[C@]2(C)[C@H]2CC[C@@]3(C)[C@@H](c4ccoc4)OC(=O)[C@H]4O[C@]43[C@@]21C
13 | 33.2 | 26.5 | CC(=O)O[C@@H]1C[C@H]2C(C)(C)/C(=N/O)C=C[C@]2(C)[C@H]2CC[C@@]3(C)[C@@H](c4ccoc4)O/C(=N\O)[C@H]4O[C@]43[C@@]21C
14 | > 100 | > 100 | CC(=O)OC1C=C[C@]2(C)[C@H]3CC[C@@]4(C)C(c5ccoc5)OC(=O)[C@H]5O[C@]54[C@]3(C)[C@H](OC(C)=O)C[C@H]2C1(C)C (single isomer, unassigned)
15 | 8.84 | 3.22 | CC(=O)O[C@@H]1C[C@H]2C(C)(C)C(=O)C=C[C@]2(C)[C@H]2CC[C@@]3(C)[C@H](c4ccoc4)OC(=O)[C@H]4O[C@]43[C@@]21C [GEDUNIN]
16 | 38.9 | 13 | CO[C@@H]1C[C@H]2C(C)(C)C(=O)C=C[C@]2(C)[C@H]2CC[C@@]3(C)[C@@H](c4ccoc4)OC(=O)[C@H]4O[C@]43[C@@]21C
17 | 54.3 | 47.7 | CC(=O)O[C@@H]1C[C@H]2C(C)(C)C(O)C=C[C@]2(C)[C@H]2CC[C@@]3(C)C(c4ccoc4)OC(=O)[C@H]4O[C@]43[C@@]21C (single isomer, unassigned)
18 | > 100 | > 100 | CC(=O)O[C@@H]1C[C@H]2C(C)(C)/C(=N/OCc3ccccc3)C=C[C@]2(C)[C@H]2CC[C@@]3(C)[C@@H](c4ccoc4)OC(=O)[C@H]4O[C@]43[C@@]21C
19 | 9.79 | 7.05 | CC1(C)C(=O)C=C[C@]2(C)[C@H]3CC[C@@]4(C)[C@@H](c5ccoc5)OC(=O)[C@H]5O[C@]54[C@]3(C)[C@H](OC(N)=O)C[C@@H]12
20 | 14.8 | 12.1 | CCO[C@@H]1C[C@H]2C(C)(C)C(=O)C=C[C@]2(C)[C@H]2CC[C@@]3(C)[C@@H](c4ccoc4)OC(=O)[C@H]4O[C@]43[C@@]21C
21 | > 100 | > 100 | CC(=O)O[C@@H]1C[C@H]2C(C)(C)C(=O)CC[C@]2(C)[C@H]2CC[C@@]3(C)[C@@H](c4ccoc4)OC(=O)[C@H]4O[C@]43[C@@]21C
